From ChEMBL document CHEMBL1157015, “New isatin derivatives with antioxidant activity” (Eur J Med Chem, 2010)
Calls of active or inactive are those of the source. No cut-off for these calls is given here.

Tests used:
Type in all cases: functional
[1] = Antioxidant activity against hydroperoxyl radical assessed as resorcinol equivalent by Briggs-Rauscher method
How it was run: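 Briggs–Rauscher oscillating reaction run at acidic pH (ca. 2), using resorcinol as standard. Activity is expressed relative to resorcinol from the inhibitory phase of the oscillations.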

[2] = Antioxidant activity against ABTS radical assessed as trolox equivalent by TEAC assay
How it was run: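 TEAC assay run at pH 7.4 against the ABTS radical cation. Trolox served as standard, with activity expressed relative to it.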

[3] = Antioxidant activity against hydroperoxyl radical assessed as inhibition time at 3.71 uM by Briggs-Rauscher method
How it was run: (§1)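 Briggs–Rauscher oscillating reaction run under acidic conditions (pH ca. 2). Read-out is the inhibitory phase induced in the oscillations.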

[4] = Antioxidant activity against hydroperoxyl radical assessed as inhibition time at 3.34 uM by Briggs-Rauscher method; how it was run: as §1
[5] = Antioxidant activity against hydroperoxyl radical assessed as inhibition time at 2.97 uM by Briggs-Rauscher method; how it was run: as §1
[6] = Antioxidant activity against hydroperoxyl radical assessed as inhibition time at 2.25 uM by Briggs-Rauscher method; how it was run: as §1
[7] = Antioxidant activity against hydroperoxyl radical assessed as inhibition time at 1.48 uM by Briggs-Rauscher method; how it was run: as §1

Compound	Activity [1]	Activity [2]	TIME [3] [h]	TIME [4] [h]	TIME [5] [h]	TIME [6] [h]	TIME [7] [h]
COc1ccc(OC)c(NC(=O)C(=O)c2ccccc2NC(C)=O)c1	inactive	inactive					
COc1cc(C2(c3cc(OC)c(N)cc3OC)C(=O)Nc3ccccc32)c(OC)cc1N	1.28 µM	1.4 mM	0.296	0.269	0.24	0.216	0.154
